# Screening data (PubChem)
# Rows were chosen to be rich in hits. Some 1.6% of all compounds tested hit in one or more screens of this group.
# TNF death inh = inhibitors of TNF-alpha triggered necroptosis, primary screen, cell-based, Jurkat FADD-/-, single concentration; AID 463075, 2010; Jurkat FADD-/- TNF necroptosis rescue, ATP luminescence, 24 h; 0 = TNF only, 100 = no-TNF cells; hit rate 0.068% among 220,000; activation (protection from cell death), % at 10 µM;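 active = activation, meaning protection from cell death, of at least 50% relative to plate controls; inactive = activation below 50%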;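 also: necroptosis triggered by 40 ng/mL TNF-alpha added together with compound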
# L929 necroptosis = inhibitors of zVAD-triggered necroptosis, primary screen, L929 cells; hit rate 0.38% among 220,000; viability rescue, % at 10 µM; L929 zVAD necroptosis rescue, ATP luminescence, 24 h; with zVAD 60 µM;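 active = activation, scaled between plate controls, above about 75%, limit read from the data; inactive = activation under that limit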;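 also: 0% = zVAD with DMSO and 100% = DMSO alone without zVAD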
# Wee1 degr inh = Wee1 degradation inhibitors, primary screen, cell-based, HeLa, Wee1K328M-luciferase, luminescence; HeLa Luc-Wee1K328M stability; 100% = proteasome inhibitor MG132 effect; hit rate 1.2% among 220,000; reporter increase, % at 5 µM; Wee1-like protein kinase (Homo sapiens), P30291;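 active = activation above the mean of all tested compounds plus 3 SD, set per screening run, cut at about 8.8% in these data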;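 also: cells exposed to compound for 20 h before luminescence read; 0% = DMSO alone and 100% = MG132 at 30 µM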
# Pf gamet viab = late stage P. falciparum gametocyte viability inhibitors, primary screen, ATP luminescence, HTS | P. falciparum stage V gametocytes, 24 h | inhibition, % at 10.9 µM | hit rate 0.065% among 150,000 | AID 743093, 2013;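 active = inhibition above the mean plus 3 SD of compounds within the control limits, set per campaign, cut at about 38% in these data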;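 also: 0% = DMSO wells and 100% = medium only without gametocytes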
# Mdm2 ligase inh = MDM2-luciferase reporter signal enhancers, primary screen, MDM2 E3 ligase inhibitor project, cell-based, luminescence, 1536-well; AID 1230, 2008; hit rate 0.11% among 210,000; E3 ubiquitin-protein ligase Mdm2 (Homo sapiens), Q00987; signal enhancement, % at 5 µM; cell-based MDM2 ubiquitination luciferase reporter, 2 h; 0 = plate control, 100 = twice control, blank-subtracted;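 active = signal enhancement of 30% or more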;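 also: luminescence tracks abundance of the self-degrading MDM2-luciferase fusion protein; higher signal means inhibition of MDM2 E3 ligase activity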
# Target sequence (Q00987 whole entry, looked up, the tested form may be a part): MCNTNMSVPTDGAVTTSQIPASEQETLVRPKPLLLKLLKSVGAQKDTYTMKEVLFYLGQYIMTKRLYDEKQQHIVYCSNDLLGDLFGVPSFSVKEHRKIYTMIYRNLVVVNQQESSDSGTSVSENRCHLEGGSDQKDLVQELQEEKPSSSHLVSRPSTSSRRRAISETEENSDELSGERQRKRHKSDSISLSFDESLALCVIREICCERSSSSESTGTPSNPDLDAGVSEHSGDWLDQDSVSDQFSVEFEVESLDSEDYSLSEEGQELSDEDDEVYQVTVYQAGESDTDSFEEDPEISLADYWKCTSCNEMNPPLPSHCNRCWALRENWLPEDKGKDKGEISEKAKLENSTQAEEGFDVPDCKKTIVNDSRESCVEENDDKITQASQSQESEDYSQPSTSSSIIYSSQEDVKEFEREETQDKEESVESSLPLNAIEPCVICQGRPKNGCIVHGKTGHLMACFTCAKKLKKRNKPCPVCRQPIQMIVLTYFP
#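 test system = mammalian cells stably expressing self-ubiquitinating, self-degrading MDM2 E3–luciferase fusion | quantity = 2000 cells/well | incubation = cell settling 4 h, compound treatment 2 h, both 37 °C | signal = luminescence with SteadyLite reagent, 15 min at room temperature | evaluation = % enhancement relative to plate controls after blank subtraction | benchmarks = plate controls and plate blanks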
# An asterisk follows results filed as active; x = no result given.
SMILES,TNF death inh,L929 necroptosis,Wee1 degr inh,Pf gamet viab,Mdm2 ligase inh
O=C(CNC(=O)c1ccc2c(c1)OCCO2)N/N=C/c1ccc(O)cc1O,-3,3,-1,-1,-7
CCOC(=O)c1[nH]c2ccc(C(=O)OC)cc2c1C(=O)OCC,x,x,x,-27,x
CC(C)SCC(=O)Nc1ncc2c(n1)-c1ccccc1CC2,-1,4,3,x,-14
CCOC(=O)CC(=O)CSc1nc(C)cc(C)c1C#N,-1,0,1,-22,8
C=CCN=C1S/C(=C/c2cccc([N+](=O)[O-])c2)C(=O)N1CC=C,-12,-1,9.9*,-4,4
Cc1ccc(CN2CCCC(CO)(Cc3ccccc3C)C2)s1 (centres undefined),0,-1,8.9*,x,3
O=C(NNC(=S)NC(=O)c1ccco1)c1ccc(F)cc1,-3,0,10*,-7,-4
N#Cc1ccc(CSc2nnc(NC(=O)C3CC(=O)N(c4ccc5c(c4)OCCO5)C3)s2)cc1 (centres undefined),-1,-1,2,x,8
CCOC(=O)C1=C(C)N(C)C(=S)NC1c1ccc(Cl)cc1 (centres undefined),-2,1,9.9*,-12,-7
O=C(Nc1nc2c(s1)CN(Cc1ccccc1)CC2)c1cccc(S(=O)(=O)N2CCc3ccccc32)c1,0,1,12*,30,9
CCc1cccc(CC)c1NC(=O)CSc1nnc(CCC(=O)O)c(=O)[nH]1,1,2,9.5*,19,6
COCCCNC(=O)c1c(N)n(-c2cccc(S(N)(=O)=O)c2)c2nc3ccccc3nc12,-3,-1,0,x,-5
C[C@H](CO)N1C[C@H](C)[C@@H](CN(C)C)Oc2c(NS(=O)(=O)c3ccccc3)cccc2C1=O,x,x,x,23,x
Cc1ccc(Nc2nc(-c3ccccc3)c(CC(=O)O)s2)cc1,0,4,-1,-6,0
O=c1[nH]c(SCc2ccc(Cl)cc2)nc2c1CCC2,2,4,3,x,-19
O=C(Nc1ccc(S(=O)(=O)Nc2nccs2)cc1)c1ccc(S(=O)(=O)N2CCOCC2)cc1,1,3,1,x,-1
CCOc1ccc(NC(=S)NCCCN2CCOCC2)cc1,1,6,-1,-5,34*
CC(C)OCc1c(C(=O)Nc2nccs2)oc2ccccc12,-2,-1,11*,x,-2
Cc1c(C(=O)/C=C/N(C)C)nnn1-c1ccc(F)c(Cl)c1,2,1,10*,-2,-5
O=S(=O)(c1cccc2cccnc12)N1CCN(c2ccc(F)cc2)CC1,56*,4,1,x,-1
CCOC(=O)c1cnn(-c2cc(C)nc3c(-c4ccccc4)cnn23)c1N,3,1,11*,5,3
Cc1cccc(N/C(N)=N/c2nc(CSc3ccc(Cl)cc3)cc(=O)[nH]2)c1,0,-1,11*,-18,-17
CCC(=O)NC(=S)Nc1ccccc1C(=O)NC1CCCCC1,4,2,-2,12,-9
COc1ccc(NC(=O)Cc2ccccc2)cn1,4,3,0,x,-8
CCn1ncc(C2=NOC(C(=O)Nc3cnn(C45CC6CC(CC(C6)C4)C5)c3)C2)c1C (centres undefined),-5,87*,-1,x,-8
SMILES,TNF death inh,L929 necroptosis,Wee1 degr inh,Pf gamet viab,Mdm2 ligase inh
c1ccc(N2CCN(c3nnnn3-c3ccccc3)CC2)cc1,0,-2,9.4*,x,-8
COc1ccc(CSC2=CS(=O)(=O)c3ccccc3N2)cc1,2,0,9.7*,-10,-2
C=C1C(=O)O[C@@H]2C[C@@H](C)[C@@H]3C=CC(=O)[C@@]3(C)[C@@H](OC(C)=O)[C@H]12,33,130*,x,13,35*
CCC(=O)N1CCc2cc(S(=O)(=O)CCC(=O)O)ccc21,-2,0,1,x,-23
Cc1cc(NC(=O)C(C)C)ncc1NC(=O)Cc1ccccc1,2,3,10*,x,-14
CC(C)NC(=O)C1CCCN(S(=O)(=O)c2ccc(-n3cnnn3)cc2)C1 (centres undefined),0,0,3,9,-8
CCc1[nH]c(=O)c(C#N)c2c1CSC(C)(C)C2,-2,1,-1,x,-1
Cc1cccc(C)c1NC(=O)c1cccc(COc2cc(Cl)ccc2Cl)c1,1,0,9.0*,3,-7
COc1cccc(C(=O)N/N=C/c2ccc(Oc3ccc([N+](=O)[O-])cn3)c(OC)c2)c1,1,5,-1,x,1
COc1ccccc1NC(=O)c1cc(S(=O)(=O)NCc2ccccc2)ccc1F,2,3,9.2*,-12,7
Cc1ccc(O)c(C(=O)c2cnn(-c3ccc(S(=O)(=O)N4CCOCC4)cc3[N+](=O)[O-])c2)c1,2,1,-1,-14,-15
O=C(Nc1nc2ccc(SC(F)F)cc2s1)c1ccc2c(c1)S(=O)(=O)c1ccccc1C2=O,1,1,-2,x,-9
N=C1C(c2nc3ccccc3[nH]2)=C(O)CN1c1ccc(F)cc1,2,1,9.7*,x,9
Cc1[nH]c2ccccc2c1/C=N/Nc1nncn1N,-1,4,1,36,-9
O=C1OCc2cc(NC(=O)C3CCCO3)ccc21 (centres undefined),-1,0,0,-15,0
Cc1ccc(S(=O)(=O)c2c(C)cc(C)nc2Cl)cc1,-3,0,1,0,-14
O=C(CN1CCC(c2nc3ccccc3[nH]2)CC1)Nc1ccc2c(c1)OCO2,-4,0,-4,12,-10
Cc1ccc2cc(C#N)c(SCC(=O)NCC3CCCO3)nc2c1 (centres undefined),-2,0,-1,16,9
COc1ccc2nc(NC(C)=O)sc2c1,-1,64,-2,x,-31
CCc1ccc(/C=N/NC(=O)c2ccccn2)cc1,-9,-1,-2,-2,-70
CCNC(=O)NC(=O)C(C)Sc1nnc(COc2ccccc2Cl)o1 (centres undefined),1,0,0,x,-2
COc1cc(NC(=O)CSc2nccc(C)n2)c(C(=O)O)cc1OC,1,1,1,x,5
CSc1ccccc1NC(=O)Nc1ccc(Cl)cc1,-1,1,0,x,1
COc1ccccc1CNC(=O)CSc1ccsc1[N+](=O)[O-],2,10,9.2*,-19,-13
Cc1ccc(NC(=O)CCNS(=O)(=O)c2cc(Br)cnc2N)cc1Cl,4,x,2,x,-7
COc1ccccc1OCC(=O)N/N=C1\CCCCc2ccccc21,2,1,6,-5,1
